# According to ChEMBL document CHEMBL2157887, “Adamantyl carboxamides and acetamides as potent human 11β-hydroxysteroid dehydrogenase type 1 inhibitors” (Bioorg Med Chem, 2012):
# Activity calls are given as the source filed them. No cut-off for these calls is given here.
# Assays:
# [1] = biological target: T1, 17-beta-hydroxysteroid dehydrogenase type 1 (Homo sapiens) (UniProt P14061); experiment: Inhibition of human 17beta-HSD1 in human T47D cells assessed as conversion of [3H]E1 to [3H]E2 at 10 uM after 30 mins; type: cell-based
# T1 sequence (whole entry): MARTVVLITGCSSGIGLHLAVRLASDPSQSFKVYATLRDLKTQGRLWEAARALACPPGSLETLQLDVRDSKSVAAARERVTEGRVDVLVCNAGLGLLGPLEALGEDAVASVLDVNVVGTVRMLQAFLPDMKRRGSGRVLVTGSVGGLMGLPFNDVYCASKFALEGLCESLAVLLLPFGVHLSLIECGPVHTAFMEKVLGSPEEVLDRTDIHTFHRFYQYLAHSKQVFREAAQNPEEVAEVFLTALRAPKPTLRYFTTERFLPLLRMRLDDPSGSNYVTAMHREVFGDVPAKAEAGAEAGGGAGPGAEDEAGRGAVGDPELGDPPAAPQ
# [2] = biological target: T2, 11-beta-hydroxysteroid dehydrogenase type 2 (Homo sapiens) (UniProt P80365); experiment: Inhibition of human 11beta-HSD2 expressed in CHO cells assessed as conversion of [3H]cortisol to [3H]cortisone at 10 uM after 2 hrs
# T2 sequence (whole entry): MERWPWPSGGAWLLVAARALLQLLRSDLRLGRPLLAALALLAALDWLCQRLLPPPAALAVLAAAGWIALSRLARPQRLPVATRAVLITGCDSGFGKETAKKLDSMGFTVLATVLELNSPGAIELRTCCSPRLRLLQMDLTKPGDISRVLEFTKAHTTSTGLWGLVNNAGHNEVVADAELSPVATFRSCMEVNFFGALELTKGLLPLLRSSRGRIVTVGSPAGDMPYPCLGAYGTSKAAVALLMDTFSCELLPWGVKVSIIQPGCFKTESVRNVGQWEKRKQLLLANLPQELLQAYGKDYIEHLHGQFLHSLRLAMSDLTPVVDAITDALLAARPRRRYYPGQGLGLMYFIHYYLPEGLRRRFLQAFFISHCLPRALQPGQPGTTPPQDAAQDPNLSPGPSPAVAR
# [3] = biological target: 11-beta-hydroxysteroid dehydrogenase 1 (Homo sapiens) (UniProt P28845); experiment: Inhibition of human 11beta-HSD1 expressed in HEK293 cells assessed as conversion of [3H]cortisone to [3H]cortisol at 1 uM after 2 hrs by scintillation counting; type: cell-based
# Sequence of 11-beta-hydroxysteroid dehydrogenase 1 (Homo sapiens) (P28845 whole entry, looked up): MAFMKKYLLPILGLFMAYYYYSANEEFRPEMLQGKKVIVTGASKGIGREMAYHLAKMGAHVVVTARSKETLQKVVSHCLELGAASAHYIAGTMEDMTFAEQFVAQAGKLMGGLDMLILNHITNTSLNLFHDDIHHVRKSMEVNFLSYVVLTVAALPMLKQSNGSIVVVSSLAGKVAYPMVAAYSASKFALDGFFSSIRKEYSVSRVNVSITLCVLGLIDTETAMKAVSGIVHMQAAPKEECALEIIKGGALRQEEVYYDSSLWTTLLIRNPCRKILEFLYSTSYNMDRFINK
# How it was run: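 HSD11B1-stably transfected HEK-293 cells grown to 80% confluence, then given serum-free medium with 22 nM ³H-cortisone and compound in 1% DMSO, 37 °C, 2 h. Medium sampled into anti-cortisol antibody/SPA bead mix, shaken to equilibrium, scintillation counted. Percent inhibition against high controls (no compound) and low controls (no cells).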
# [4] = Half life in human liver microsomes by HPLC analysis in presence of NADPH; type: ADME, Microsome
# How it was run: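 Parent compound incubated with human liver microsomes plus NADPH cofactor at 37 °C for 40 min; remaining parent quantified by HPLC to derive T1/2.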
SMILES,inhibition [1],inhibition [2],inhibition [3] [%],half-life [4] [h]
CN(Cc1nccn1C)C(=O)C12CC3CC(CC(C3)C1)C2,inactive,inactive,–,–
Cc1csc(CN(C)C(=O)C23CC4CC(CC(C4)C2)C3)n1,inactive,inactive,–,–
O=C(NCc1cccs1)C12CC3CC(CC(C3)C1)C2,inactive,inactive,–,–
O=C(NCc1ccco1)C12CC3CC(CC(C3)C1)C2,inactive,inactive,–,–
Cc1csc(CNC(=O)C23CC4CC(CC(C4)C2)C3)c1,inactive,inactive,–,–
O=C(NCc1cccnc1)C12CC3CC(CC(C3)C1)C2,inactive,inactive,–,–
O=C(CC12CC3CC(CC(C3)C1)C2)NCc1cccs1,inactive,inactive,–,–
O=C(NCCc1cccnc1)C12CC3CC(CC(C3)C1)C2,inactive,inactive,–,–
CN(Cc1cccnc1)C(=O)CC12CC3CC(CC(C3)C1)C2,inactive,inactive,–,–
CN(Cc1cccs1)C(=O)C12CC3CC(CC1C3)C2,inactive,inactive,–,–
CN(Cc1cccs1)C(=O)C1(c2ccc(Cl)cc2)CC1,inactive,inactive,–,–
CN(CCc1ccccn1)C(=O)C12CC3CC(CC(C3)C1)C2,inactive,inactive,–,–
CN(Cc1ccccn1)C(=O)CC12CC3CC(CC(C3)C1)C2,inactive,inactive,26,–
O=C(NCCc1ccccn1)C12CC3CC(CC(C3)C1)C2,inactive,inactive,–,–
Cn1cccc1CNC(=O)CC12CC3CC(CC(C3)C1)C2,inactive,inactive,–,–
CN(Cc1cccn1C)C(=O)CC12CC3CC(CC(C3)C1)C2,inactive,inactive,–,–
Cc1ccc(C2(C(=O)N(C)Cc3cccs3)CC2)cc1,inactive,inactive,–,–
CN(Cc1cccs1)C(=O)C1(c2ccc(Cl)cc2)CCCC1,inactive,inactive,–,–
O=C(NCc1ccccn1)C12CC3CC(CC(C3)C1)C2,inactive,inactive,–,–
Cc1csc(CN(C)C(=O)C23CC4CC(CC(C4)C2)C3)c1,inactive,inactive,–,–
CN(Cc1cccs1)C(=O)C1(C)CCCCC1,inactive,inactive,–,–
Cn1cccc1CNC(=O)C12CC3CC(CC(C3)C1)C2,inactive,inactive,–,–
CN(Cc1ccnn1C)C(=O)C12CC3CC(CC(C3)C1)C2,inactive,inactive,–,–
CN(Cc1cccs1)C(=O)CC12CC3CC(CC(C3)C1)C2,inactive,inactive,–,–
O=C(NCCc1cccs1)C12CC3CC(CC(C3)C1)C2,inactive,inactive,–,–
CN(Cc1cccs1)C(=O)C1(c2ccc(Cl)cc2)CCC1,inactive,inactive,–,–
CN(Cc1ccsc1)C(=O)CC12CC3CC(CC(C3)C1)C2,inactive,inactive,–,–

# Next, values leading:
inhibition [1],inhibition [2],inhibition [3] [%],half-life [4] [h],SMILES
inactive,inactive,–,–,Cc1ccc(CN(C)C(=O)C23CC4CC(CC(C4)C2)C3)s1
inactive,inactive,–,–,Cc1cccc(CN(C)C(=O)C23CC4CC(CC(C4)C2)C3)c1
inactive,inactive,–,–,CC(=O)Nc1cccc(CN(C)C(=O)C23CC4CC(CC(C4)C2)C3)c1
inactive,inactive,–,–,Cc1cccc(CN(C)C(=O)C23CC4CC(CC(C4)C2)C3)n1
inactive,inactive,–,–,CN(Cc1ccco1)C(=O)C12CC3CC(CC(C3)C1)C2
inactive,inactive,–,–,CN(Cc1cccc(N)c1)C(=O)C12CC3CC(CC(C3)C1)C2
inactive,inactive,–,1,CN(Cc1cccn1C)C(=O)C12CC3CC(CC(C3)C1)C2
inactive,inactive,–,–,CN(Cc1ccsc1)C(=O)C12CC3CC(CC(C3)C1)C2
inactive,inactive,–,–,CN(Cc1cccc(Cl)c1)C(=O)C12CC3CC(CC(C3)C1)C2
inactive,inactive,–,–,Cc1ccsc1CN(C)C(=O)C12CC3CC(CC(C3)C1)C2
inactive,inactive,–,–,CN(CCc1cccs1)C(=O)C12CC3CC(CC(C3)C1)C2
inactive,inactive,–,–,CN(Cc1ccc(Cl)s1)C(=O)C12CC3CC(CC(C3)C1)C2
inactive,inactive,–,–,CN(Cc1cccnc1)C(=O)C12CC3CC(CC(C3)C1)C2
inactive,inactive,–,–,CN(Cc1sccc1N)C(=O)C12CC3CC(CC(C3)C1)C2
inactive,inactive,–,1,CN(Cc1cccs1)C(=O)C12CC3CC(CC(C3)C1)C2
